Source: ChEMBL document CHEMBL1149561, “Synthesis of benzothiazole semicarbazones as novel anticonvulsants--the role of hydrophobic domain” (Bioorg Med Chem Lett, 2007)
Blank lines part the entries; values can stand above or below the molecule they belong to.

Experiments:
Mus musculus [1] = test: Anticonvulsant activity in Swiss Albino mouse at 30 mg/kg after 0.5 hrs by MES screen test; assay type: functional
In short: (§1)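 Swiss albino mice (25–30 g) given 30 mg/kg i.p. Maximal electroshock (MES) seizure test run 0.5 and 4 h after dosing. Activity read out as % of animals protected. Phenytoin at 30 mg/kg i.p. served as standard.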

Mus musculus [2] = test: Anticonvulsant activity in swiss Albino mouse at 30 mg/kg after 4 hrs by MES screen test; assay type: functional; in short: as §1
Mus musculus [3] = test: Neurotoxicity in Swiss Albino mouse at 30 mg/kg after 0.5 hrs by rotarod test; assay type: toxicity, organism-based; design: dose 30 mg/kg; details: in vivo
In short: (§2)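 Swiss albino mice received 30 mg/kg i.p. Motor impairment scored on the rotarod 0.5 and 4 h after dosing. Results given as number of animals showing toxicity over number tested.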

Mus musculus [4] = test: Neurotoxicity in Swiss Albino mouse at 30 mg/kg after 4 hrs by rotarod test; assay type: toxicity, organism-based; design: dose 30 mg/kg; details: in vivo; in short: as §2
[5] = Lipophilicity, log P of the compound; assay type: physicochemical; details: octanol/water

logP [5]: 3.22
SMILES: C/C(=N\NC(=O)Nc1nc2ccc(C)cc2s1)c1ccc([N+](=O)[O-])cc1
Activity (Mus musculus [1]): 100%
Activity (Mus musculus [2]): 100%
Activity (Mus musculus [3]): Not Active
Activity (Mus musculus [4]): Not Active

logP [5]: 3.12
SMILES: C/C(=N\NC(=O)Nc1nc2ccc(Cl)cc2s1)c1ccccc1
Activity (Mus musculus [1]): 100%
Activity (Mus musculus [2]): 83.3%
Activity (Mus musculus [3]): Not Active
Activity (Mus musculus [4]): Not Active

SMILES: C/C(=N\NC(=O)Nc1nc2ccc(Cl)cc2s1)c1ccc([N+](=O)[O-])cc1
Activity (Mus musculus [1]): 33.3%
Activity (Mus musculus [2]): 33.3%

SMILES: COc1ccc2nc(NC(=O)N/N=C(\C)c3ccc(O)cc3)sc2c1
Activity (Mus musculus [1]): 66.6%
Activity (Mus musculus [2]): 50%

SMILES: C/C(=N\NC(=O)Nc1nc2ccc(C)cc2s1)c1ccccc1
Activity (Mus musculus [1]): 33.3%
Activity (Mus musculus [2]): 33.3%

SMILES: COc1ccc(/C(C)=N/NC(=O)Nc2nc3ccc(Cl)cc3s2)cc1
Activity (Mus musculus [1]): 66.6%
Activity (Mus musculus [2]): 66.6%

SMILES: C/C(=N\NC(=O)Nc1nc2ccc(C)cc2s1)c1ccc(O)cc1
Activity (Mus musculus [1]): 66.6%
Activity (Mus musculus [2]): 66.6%

SMILES: O=C1NC(=O)C(c2ccccc2)(c2ccccc2)N1 [PHENYTOIN]
Activity (Mus musculus [1]): 100%
Activity (Mus musculus [2]): 100%
Activity (Mus musculus [3]): Not Active
Activity (Mus musculus [4]): Not Active

SMILES: COc1ccc2nc(NC(=O)NN=C(c3ccccc3)c3ccccc3)sc2c1
Activity (Mus musculus [1]): 100%
Activity (Mus musculus [2]): 100%
Activity (Mus musculus [3]): Not Active
Activity (Mus musculus [4]): Not Active

SMILES: COc1ccc(/C(C)=N/NC(=O)Nc2nc3ccc(C)cc3s2)cc1
Activity (Mus musculus [1]): 83.3%
Activity (Mus musculus [2]): 83.3%
Activity (Mus musculus [3]): Not Active
Activity (Mus musculus [4]): Not Active

SMILES: COc1ccc(/C(C)=N/NC(=O)Nc2nc3ccc(OC)cc3s2)cc1
Activity (Mus musculus [1]): 83.3%
Activity (Mus musculus [2]): 83.3%
Activity (Mus musculus [3]): Not Active
Activity (Mus musculus [4]): Not Active

SMILES: C/C(=N\NC(=O)Nc1nc2ccc(Cl)cc2s1)c1ccc(O)cc1
Activity (Mus musculus [1]): 50%
Activity (Mus musculus [2]): 50%

SMILES: Cc1ccc2nc(NC(=O)NN=C(c3ccccc3)c3ccccc3)sc2c1
Activity (Mus musculus [1]): 33.3%
Activity (Mus musculus [2]): 33.3%

SMILES: COc1ccc2nc(NC(=O)N/N=C(\C)c3ccc([N+](=O)[O-])cc3)sc2c1
Activity (Mus musculus [1]): 100%
Activity (Mus musculus [2]): 100%
Activity (Mus musculus [3]): Not Active
Activity (Mus musculus [4]): Not Active

SMILES: O=C(NN=C(c1ccccc1)c1ccccc1)Nc1nc2ccc(Cl)cc2s1
Activity (Mus musculus [1]): 50%
Activity (Mus musculus [2]): 33.3%

SMILES: COc1ccc2nc(NC(=O)N/N=C(\C)c3ccccc3)sc2c1
Activity (Mus musculus [1]): 83.3%
Activity (Mus musculus [2]): 66.6%
Activity (Mus musculus [3]): Not Active
Activity (Mus musculus [4]): Not Active
